This note sets out measurements from PMC6503841 (Nature chemical biology, 2018).

Data set [1] has as its target T1, AF9 YEATS (Homo sapiens, UniProt P42568).
T1 sequence (P42568 1-138): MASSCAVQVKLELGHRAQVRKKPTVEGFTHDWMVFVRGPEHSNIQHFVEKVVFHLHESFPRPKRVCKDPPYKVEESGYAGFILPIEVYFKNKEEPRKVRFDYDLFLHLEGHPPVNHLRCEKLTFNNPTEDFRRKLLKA
Nature of the data set: isothermal titration calorimetry. The format is binding. The following applies: ITC Kd versus the crotonyl group (H3K9cr).

The next data set addresses T2, ENL YEATS (Homo sapiens, UniProt Q03111).
T2 sequence (Q03111 1-138): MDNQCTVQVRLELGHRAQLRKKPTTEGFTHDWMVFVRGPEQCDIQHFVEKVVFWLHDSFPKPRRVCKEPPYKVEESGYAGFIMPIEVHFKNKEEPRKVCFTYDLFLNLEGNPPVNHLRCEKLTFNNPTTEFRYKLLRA
Nature of the data set: competitive photo-cross-linking assay, ENL YEATS. The format is binding. The following applies: comparing with AF9 YEATS.

Data set [2] has as its system YEATS domains of YEATS2 and GAS41. As to the kind of experiment: competitive photo-cross-linking assay, YEATS2 and GAS41 YEATS domains. The format is binding, human. Conditions: AF9 and ENL versus YEATS2 and GAS41; result in words.
Data set [3] has as its target T1, AF9 YEATS. Nature of the data set: competitive photo-cross-linking assay. The format is binding. The following applies: compared with ENL YEATS.
In a further data set the target is T3, endogenous ENL (Homo sapiens, UniProt Q03111).
T3 sequence (Q03111 1-559): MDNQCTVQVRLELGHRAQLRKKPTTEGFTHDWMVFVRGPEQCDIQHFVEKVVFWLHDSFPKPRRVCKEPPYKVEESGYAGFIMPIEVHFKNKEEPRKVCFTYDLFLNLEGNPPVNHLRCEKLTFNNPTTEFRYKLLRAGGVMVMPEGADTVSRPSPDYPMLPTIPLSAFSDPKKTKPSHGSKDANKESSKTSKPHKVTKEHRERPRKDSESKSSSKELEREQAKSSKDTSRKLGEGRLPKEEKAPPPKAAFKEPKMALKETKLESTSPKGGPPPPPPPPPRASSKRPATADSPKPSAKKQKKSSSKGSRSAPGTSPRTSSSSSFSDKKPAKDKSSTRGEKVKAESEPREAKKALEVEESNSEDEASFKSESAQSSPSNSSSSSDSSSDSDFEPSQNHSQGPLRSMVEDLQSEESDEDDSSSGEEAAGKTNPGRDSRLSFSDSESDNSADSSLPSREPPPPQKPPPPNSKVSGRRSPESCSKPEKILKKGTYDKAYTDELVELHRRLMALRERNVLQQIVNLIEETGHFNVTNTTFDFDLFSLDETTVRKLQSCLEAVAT
Nature of the data set: competitive photo-cross-linking pull-down in nuclear extracts, ENL. The format is binding.

Data set [4] deals with T4, endogenous AF9 (Homo sapiens, UniProt P42568).
T4 sequence (P42568 1-568): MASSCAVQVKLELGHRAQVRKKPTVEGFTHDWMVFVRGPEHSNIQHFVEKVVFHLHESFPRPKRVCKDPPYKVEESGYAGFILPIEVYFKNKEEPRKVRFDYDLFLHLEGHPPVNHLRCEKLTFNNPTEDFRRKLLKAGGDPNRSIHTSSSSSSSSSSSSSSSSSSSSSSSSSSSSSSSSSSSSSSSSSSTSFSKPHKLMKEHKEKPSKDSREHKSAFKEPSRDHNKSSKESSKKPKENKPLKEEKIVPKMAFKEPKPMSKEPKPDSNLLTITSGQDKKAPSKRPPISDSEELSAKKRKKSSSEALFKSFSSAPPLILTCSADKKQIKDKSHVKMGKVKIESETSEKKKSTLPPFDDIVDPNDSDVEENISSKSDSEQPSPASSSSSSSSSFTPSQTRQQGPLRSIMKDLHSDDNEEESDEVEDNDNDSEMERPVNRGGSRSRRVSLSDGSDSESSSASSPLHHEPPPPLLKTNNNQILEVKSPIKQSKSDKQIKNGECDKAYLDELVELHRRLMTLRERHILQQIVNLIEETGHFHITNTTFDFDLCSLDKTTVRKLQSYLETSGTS
As to the kind of experiment: competitive photo-cross-linking pull-down in nuclear extracts, AF9. In kind it is binding.

Another data set has as its target T5, ENL (Homo sapiens, UniProt Q03111).
T5 sequence (Q03111 1-559): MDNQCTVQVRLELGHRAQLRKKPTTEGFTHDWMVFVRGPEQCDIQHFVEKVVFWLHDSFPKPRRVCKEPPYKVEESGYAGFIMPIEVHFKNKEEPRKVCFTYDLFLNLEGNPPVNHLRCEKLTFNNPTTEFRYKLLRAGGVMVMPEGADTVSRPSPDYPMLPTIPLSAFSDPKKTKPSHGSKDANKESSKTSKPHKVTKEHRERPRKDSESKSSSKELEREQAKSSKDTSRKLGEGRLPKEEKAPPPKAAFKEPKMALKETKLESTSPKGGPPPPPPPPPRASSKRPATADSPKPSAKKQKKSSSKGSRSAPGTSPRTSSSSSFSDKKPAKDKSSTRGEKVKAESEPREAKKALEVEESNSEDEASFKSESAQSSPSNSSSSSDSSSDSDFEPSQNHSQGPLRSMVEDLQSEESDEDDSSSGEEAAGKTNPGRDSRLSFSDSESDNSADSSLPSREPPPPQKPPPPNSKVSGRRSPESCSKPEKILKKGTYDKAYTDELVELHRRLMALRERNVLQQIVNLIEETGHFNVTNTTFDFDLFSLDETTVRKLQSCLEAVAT
As to the kind of experiment: cellular thermal shift assay. The following applies: MOLM-13, MV4;11, HEL cells, 50 μM, 12 h; 55 °C, 57 °C, and 59 °C. The format is cell-based. In a few lines:
(§1)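 CETSA: MOLM-13 (Flag-ENL), MV4;11 or HEL cells were incubated with 50 μM test compound for 12 h, washed with PBS and resuspended in PBS with protease inhibitors (~3 million cells/100 μl). Aliquots were heated at indicated temperatures for 3 min, then held at room temperature for 3 min. Cells were lysed by two liquid-nitrogen freeze-thaw cycles and spun at 20,000×g for 20 min at 4 °C. Soluble supernatant was immunoblotted.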

The target in data set [5] is T4, endogenous AF9. As to the kind of experiment: cellular thermal shift assay. Conditions: MOLM-13, MV4;11, HEL cells, 50 μM, 12 h. In kind it is cell-based. In a few lines:
as §1

Data set [6] relates to ENL at HOXA10, MYB, MYC and MEIS1 in MOLM-13 cells. Nature of the data set: ChIP-qPCR of ENL at target genes. The format is cell-based, human. The following applies: MOLM-13 (Flag-ENL) cells, 50 μM, 24 hours. In a few lines:
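MOLM-13 (Flag-ENL) cells (about 20 million) were treated with or without 50 μM test compound for 24 h, cross-linked with formaldehyde for 10 min at room temperature and quenched with glycine. Chromatin was sonicated to 600–800 bp. 50 μg chromatin (5 μg input) was immunoprecipitated overnight at 4 °C with anti-FLAG M2 magnetic beads, washed, eluted and reverse cross-linked. DNA was measured by qPCR as percentage of input, n = 4 (HOXA10) or 3 (others).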
(Quantitative PCR measures a nucleic acid by following its amplification.)

The subject of another data set is MOLM-13 cells. As to the kind of experiment: RT-qPCR of mRNA levels in MOLM-13 cells. The format is cell-based, human.
The target in data set [7] is ENL YEATS domain, ENL (1–138) (human) (UniProt Q03111). As to the kind of experiment: cross-linking.
Data set [8] concerns the target T6, AF9 YEATS domain, AF9 (1–138) (human, UniProt P42568 1-138).
T6 sequence (looked up): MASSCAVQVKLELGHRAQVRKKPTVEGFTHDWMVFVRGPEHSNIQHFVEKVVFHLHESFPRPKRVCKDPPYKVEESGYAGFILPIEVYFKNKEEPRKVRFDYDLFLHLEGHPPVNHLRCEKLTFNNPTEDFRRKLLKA
As to the kind of experiment: ITC. A general note: Isothermal titration calorimetry measures the heat released or taken up as one component is titrated into another.

The target of data set [9] is T7, ENL YEATS domain, ENL (1–138) (human, UniProt Q03111 1-138).
T7 sequence (looked up): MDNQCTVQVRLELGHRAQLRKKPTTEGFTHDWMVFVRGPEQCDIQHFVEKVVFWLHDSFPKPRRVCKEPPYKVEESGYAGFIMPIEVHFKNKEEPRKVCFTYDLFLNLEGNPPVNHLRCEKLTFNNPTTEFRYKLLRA
Nature of the data set: cross-linking.

The target of data set [10] is T6, AF9 YEATS domain, AF9 (1–138). As to the kind of experiment: cross-linking.
[11] abbreviates: nuclear extracts of HeLa S3 and MOLM-13 (Flag-ENL), result in words.

Where a SMILES comes first, the peptide text is derived from it. Where no end group is shown, it is not given here. The star is where a group is joined. Oxazole(5-CO) = O=C(c1cnco1)*; Crotonyl(E) = C/C=C/C(=O)*; 2Furoyl = O=C(c1ccco1)*; Cbz = O=C(OCc1ccccc1)*

Turning to `C[C@H](NC(=O)[C@@H](NC(=O)[C@H](CCC(N)=O)NC(=O)[C@@H](N)CCCCN)[C@@H](C)O)C(=O)N[C@@H](CCCNC(=N)N)C(=O)N[C@@H](CCCCNC(=O)c1ccco1)C(=O)N[C@@H](CO)C(=O)N[C@H](C(=O)NCC(=O)NCC(N)=O)[C@@H](C)O` [XL-07] (H-KQTARK(2Furoyl)STGG-NH2; N-terminus and C-terminus assumed), on AF9 YEATS [1], the binding enhancement was determined as 4.5 fold.

For `C[C@H](NC(=O)[C@@H](NC(=O)[C@H](CCC(N)=O)NC(=O)OCc1ccccc1)[C@@H](C)O)C(=O)N[C@@H](CCCNC(=N)N)C(=O)N[C@@H](CCCCNC(=O)c1ccco1)C(N)=O` [XL-07i], at ENL YEATS, the “lower potency against ENL YEATS” value is recorded as 5 fold. The “selectivity among YEATS domains” value in data set [2] was “more selective toward the YEATS domains of AF9 and ENL over YEATS2 and GAS41”.

Consider `C[C@H](NC(=O)[C@@H](NC(=O)[C@H](CCC(N)=O)NC(=O)[C@@H](N)CCCCN)[C@@H](C)O)C(=O)N[C@@H](CCCNC(=N)N)C(=O)N[C@@H](CCCCNC(=O)c1cnco1)C(=O)N[C@@H](CO)C(=O)N[C@H](C(=O)NCC(=O)NCC(N)=O)[C@@H](C)O` [XL-13] (H-KQTARK(Oxazole(5-CO))STGG-NH2; N-terminus and C-terminus assumed), for which, on AF9 YEATS [1], the binding enhancement was 14.7 fold.

With `C[C@H](NC(=O)OCc1ccccc1)C(=O)N[C@@H](CCCNC(=N)N)C(=O)N[C@@H](CCCCNC(=O)c1cnco1)C(N)=O` [XL-13m], the “weaker inhibition against AF9 YEATS” value on AF9 YEATS [3] is reported as 4.5 fold. Further, the “photo-H3K9cr-induced enrichment of ENL” value on endogenous ENL (setting [11]) was “significantly inhibited”. For the same molecule, the inhibition at 2 µM on endogenous ENL (read-out: inhibition of photo-H3K9cr-induced enrichment of endogenous ENL) is around 50%; on endogenous AF9 [4] (read-out: inhibition of enrichment of AF9), around 3%. For the same molecule, the “enrichment of AF9” value at endogenous AF9 [4] (setting [11]) was “little effects”. Moreover, at ENL, the “thermal stability of ENL (soluble protein)” value is reported as “higher abundance of soluble ENL proteins”. In addition, the “thermal stability of endogenous AF9” value at endogenous AF9 [5] is listed as “almost no differences”. Further, in [6], the “abundance of ENL at HOXA10, MYB, MYC and MEIS1” value is given as “decreases in the abundance of ENL”. For the same molecule, the “transcription levels of HOXA10, MYB, MYC and MEIS1” value with MOLM-13 cells (MOLM-13 (Flag-ENL) cells, 50 μM, 24 hours) is reported as “significant loss in the transcription levels”. Moreover, the “transcription suppression of MYC and HOXA9” value in the data set on MOLM-13 cells (co-treatment of XL-13m (50 μM) and EPZ-5676 (500 nM), 72 hours) is “enhanced effect on the transcription suppression”.

For `C[C@H](NC(=O)OCc1ccccc1)C(=O)N[C@@H](C)C(=O)N[C@@H](CCCNC(=N)N)C(=O)N[C@@H](CCCCNC(=O)c1cnco1)C(N)=O` [XL-13n] (Cbz-AARK(Oxazole(5-CO))-NH2), at AF9 YEATS [3], the “weaker inhibition against AF9 YEATS” value is reported as 6.1 fold.

“XL-13l (dipeptide with only the RK signature motif, 5-oxazolecarbonyl at K27)” registered an IC50 in data set [7] of 3300 nM.

With Cbz-QTARK(2Furoyl), in data set [8], the Kd was determined as 330 nM. Also, the “fold lower potency than against AF9 YEATS” value in [9] stood at 5 fold. In addition, the half-maximal inhibitory concentration (IC50) in data set [10] came to 260 nM.

Molecule QTARK(2Furoyl) [XL-07h (pentapeptide with the QTARK sequence)] yielded an IC50 in data set [10] of 4500 nM.

Turning to KQTARK(Crotonyl(E))STGG (peptide, UniProt P68431 5-14, looked up) [H3K9cr peptide (histone H3 residues 4–13, Lys 9 crotonylated)], the Kd in data set [8] worked out at 14700 nM. Moreover, in data set [10], the IC50 is 6000 nM.

Cbz-QTARK(Oxazole(5-CO)) [XL-13a (XL-07i with the 2-furancarbonyl group replaced by a 5-oxazolecarbonyl group)] displayed a Kd in data set [8] of 130 nM. Besides, in data set [9], the “fold lower potency than against AF9 YEATS” value is 2.9 fold. In addition, half-maximal inhibition in data set [10] (IC50) was put at 240 nM.

As usually defined, the inhibition is the share of the control response that was lost under treatment. A word on the IC50: it is the concentration at which inhibition is half-maximal. Low values mean greater potency, high ones weaker potency. One may read the Kd as the concentration at which binding is half-saturated. Higher therefore signals a looser complex.
